Laboratory results as given in ChEMBL document CHEMBL1821725, “Synthesis and biological evaluation of 2',4'- and 3',4'-bridged nucleoside analogues” (Bioorg Med Chem, 2011).
Converted amounts (≈) assume the structure as drawn. The source made the active and inactive calls. No cut-off for these calls is given here.

Key:
[1] = Cytotoxicity against human MT4 cells; assay type: cell-based
[2] = system: Human immunodeficiency virus; test: Antiviral activity against HIV; assay type: functional; settings: Human immunodeficiency virus 1; read-out: ED50 (the source's name)
Raji [3] = test: Cytotoxicity against human Raji cells at 10 uM after 72 hrs by MTT assay; assay type: functional, cell-based
Procedure, shortened: (§1)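 Raji and CCRF-CEM cells incubated with compounds for 72 h. Viability read by MTT reduction to formazan, optical density at 570 nm. Data analysed by one-way ANOVA. IC50 taken as concentration giving 50% growth inhibition. Highest concentration tested 10 μM.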

[4] = system: Human immunodeficiency virus 1; test: Antiviral activity against HIV1 HxB2 infected in human TZM-bl cells assessed as inhibition of virus neutralization after 48 hrs by luciferase assay; assay type: functional, organism-based; settings: Human immunodeficiency virus 1, HxB2, TZM-bl
Procedure, shortened: (§2)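 Single-round HIV-1 pseudoviruses made in 293T cells and titrated on TZM-bl cells. Virus giving ~1 × 10^6 RLU incubated 1 h at 37 °C with serially diluted samples. TZM-bl cells then plated at 1 × 10^5 per well for 48 h. Read-out: luciferase in cell lysate. IC50 = 50% neutralization. Highest concentration tested 100 μM.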

Escherichia coli [5] = test: Antibacterial activity against Escherichia coli MG1655 after 24 hrs by micro-broth dilution method; assay type: functional; settings: K-12 substr. MG1655, 24 h
Procedure, shortened: (§3)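 CLSI broth microdilution. Compounds serially diluted in cation-adjusted Mueller Hinton broth. Inoculum from fresh overnight MHA plate scrape, adjusted to 1 × 10^7 CFU/ml, 5 μL added per well. Incubated at 37 °C for 24 h. MIC = lowest concentration with no visible growth; median of at least three independent replicates. Highest concentration tested 64 μM.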

[6] = system: Human immunodeficiency virus 1; test: Antiviral activity against HIV1 SF162 infected in human TZM-bl cells assessed as inhibition of virus neutralization after 48 hrs by luciferase assay; assay type: functional, organism-based; procedure, shortened: as §2
CCRF-CEM [7] = test: Cytotoxicity against human CCRF-CEM cells at 10 uM after 72 hrs by MTT assay; assay type: functional, cell-based; procedure, shortened: as §1
Staphylococcus aureus [8] = test: Antibacterial activity against Staphylococcus aureus 8325 after 24 hrs by micro-broth dilution method; assay type: functional; settings: NCTC 8325, 24 h; procedure, shortened: as §3
Staphylococcus aureus [9] = test: Antibacterial activity against Staphylococcus aureus 8325 at 64 uM after 24 hrs by micro-broth dilution method; assay type: functional; settings: NCTC 8325; procedure, shortened: as §3
Escherichia coli [10] = test: Antibacterial activity against Escherichia coli MG1655 at 64 uM after 24 hrs by micro-broth dilution method; assay type: functional; settings: K-12 substr. MG1655; procedure, shortened: as §3
Raji [11] = test: Cytotoxicity against human Raji cells after 72 hrs by MTT assay; assay type: functional, cell-based; procedure, shortened: as §1
CCRF-CEM [12] = test: Cytotoxicity against human CCRF-CEM cells after 72 hrs by MTT assay; assay type: functional, cell-based; procedure, shortened: as §1
[13] = system: Human immunodeficiency virus 1; test: Antiviral activity against HIV1 SF162 infected in human TZM-bl cells assessed as inhibition of virus neutralization at 100 uM after 48 hrs by luciferase assay; assay type: functional, organism-based; procedure, shortened: as §2
[14] = system: Human immunodeficiency virus 1; test: Antiviral activity against HIV1 HxB2 infected in human TZM-bl cells assessed as inhibition of virus neutralization at 100 uM after 48 hrs by luciferase assay; assay type: functional, organism-based; procedure, shortened: as §2
[15] = system: Human immunodeficiency virus 1; test: Antiviral activity against HIV1 LAI; assay type: functional, organism-based; settings: Human immunodeficiency virus 1, LAI
[16] = Cytotoxicity against human TZM-bl cells at 33 uM after 48 hrs; assay type: cell-based
[17] = Human immunodeficiency virus 1, SF162, TZM-bl, 48 h, read-out: IC50

| SMILES | IC50 [4] | IC50 [6, 17] | growth inhibition (GI) (Raji [3]) | growth inhibition (GI) (CCRF-CEM [7]) | inhibition (Staphylococcus aureus [9]) | inhibition (Escherichia coli [10]) | also measured |
| --- | --- | --- | --- | --- | --- | --- | --- |
| Cc1cn([C@H]2C[C@@H]3COC[C@]3(CO)O2)c(=O)[nH]c1=O | – | – | – | – | – | – | CC50 [1]: 0.54 µg/mL (≈ 2.01 µM) |
| Cc1cn([C@@H]2O[C@@]3(CO)CO[C@H]3[C@H]2O)c(=O)[nH]c1=O | – | – | – | – | – | – | EC50 [2]: 0.14 µM |
| OC[C@@]12CO[C@@H]([C@H](n3cnc4c(NCc5ccccc5)nc(Cl)nc43)O1)[C@@H]2OCc1ccccc1 | 2.4 µM | 7 µM | inactive | inactive | inactive | inactive | – |
| Nc1nc(Cl)nc2c1ncn2[C@H]1C[C@H](O)[C@@H](CO)O1 [CLADRIBINE] | – | – | – | – | – | – | IC50 (Raji [11]): 0.009 µM; IC50 (CCRF-CEM [12]): 0.0005 µM |
| O=C(c1ccccc1)N(C(=O)c1ccccc1)c1nc(N(C(=O)c2ccccc2)C(=O)c2ccccc2)c2ncn([C@@H]3O[C@@]4(CO)CO[C@@H]3[C@@H]4OCc3ccccc3)c2n1 | – | – | – | – | inactive | inactive | inhibition [13]: inactive; IC50 (Raji [11]): 0.25 µM; inhibition [14]: inactive; IC50 (CCRF-CEM [12]): 0.36 µM |
| Cc1cn([C@@H]2C=CC3(CO)C[C@@H]23)c(=O)[nH]c1=O (single isomer, unassigned) | – | – | – | – | – | – | EC50 [15]: 28.8 µM |
| Cc1cn([C@H]2C[C@H](N=[N+]=[N-])[C@@H](CO)O2)c(=O)[nH]c1=O [ZIDOVUDINE] | 0.037 µM | 0.078 µM | – | – | – | – | EC50 [2]: 0.001 µM |
| Cc1cn([C@@H]2O[C@@]3(CO)COC[C@H]3[C@H]2O)c(=O)[nH]c1=O | – | – | – | – | – | – | CC50 [1]: 0.54 µg/mL (≈ 1.9 µM) |

The next lines start with results.

| IC50 [4] | IC50 [6, 17] | SMILES | growth inhibition (GI) (Raji [3]) | growth inhibition (GI) (CCRF-CEM [7]) | inhibition (Staphylococcus aureus [9]) | inhibition (Escherichia coli [10]) | also measured |
| --- | --- | --- | --- | --- | --- | --- | --- |
| 24.9 µM | 27.9 µM | CN(Cc1ccccc1)c1nc(Cl)nc2c1ncn2[C@@H]1O[C@@]2(CO)CO[C@@H]1[C@@H]2O | inactive | inactive | – | – | MIC (Escherichia coli [5]): 16 µM (≈ 6.69 µg/mL); MIC (Staphylococcus aureus [8]): 8 µM (≈ 3.34 µg/mL) |
| 2.4 µM | – | C=CCc1nc(/C=C/C)c2ncn([C@@H]3O[C@@]4(CO)CO[C@@H]3[C@@H]4OCc3ccccc3)c2n1 | – | – | inactive | inactive | IC50 (Raji [11]): 5.8 µM; Activity [16]: Toxic; IC50 ([6]; tzm-bl): Not Active; IC50 (CCRF-CEM [12]): 7.6 µM |
| 28 µM | 68 µM | CCCCNc1nc(N)c2ncn([C@@H]3O[C@@]4(CO)CO[C@@H]3[C@@H]4OCc3ccccc3)c2n1 | inactive | inactive | inactive | inactive | – |
| – | 60 µM | CCNc1nc(N)c2ncn([C@@H]3O[C@@]4(CO)CO[C@@H]3[C@@H]4OCc3ccccc3)c2n1 | inactive | inactive | inactive | inactive | inhibition [14]: inactive |
